# Compound activity deposited in PubChem BioAssay by several laboratories.
# Shown are actives, neighbours in structure and some others; about 2.6% of the full set was active somewhere.
# SENP8 block-1: SENP8 protease inhibitors, primary screen, biochemical, luminescence. inhibition, % at 10 µM. 1.2% of 330,000 active. AID 2540, 2010. purified SENP8, Z-RLRGG-aminoluciferin cleavage. Sentrin-specific protease 8 (Homo sapiens), Q96LD8; in the data active means inhibition above about 50%
# Target sequence (Q96LD8 whole entry, looked up): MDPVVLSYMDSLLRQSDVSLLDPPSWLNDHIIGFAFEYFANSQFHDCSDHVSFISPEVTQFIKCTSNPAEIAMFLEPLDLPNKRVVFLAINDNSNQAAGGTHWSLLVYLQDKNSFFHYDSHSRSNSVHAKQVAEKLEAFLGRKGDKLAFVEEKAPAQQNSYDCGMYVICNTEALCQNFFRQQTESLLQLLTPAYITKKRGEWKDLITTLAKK
# SENP6 block: SENP6 protease inhibitors, primary screen, biochemical, luminescence, uHTS | Recombinant SENP6 catalytic domain, aminoluciferin luminescence | inhibition, % at 10 µM | 1.8% of 330,000 active | AID 2599, 2010;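 active means inhibition above about 50% at the single tested dose, limit read from the data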;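 further: plate controls were DMSO wells with enzyme for no effect and DMSO wells lacking enzyme for full effect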
# SENP1 FRET inh: human SENP1 catalytic domain inhibitors, primary screen, biochemical, FRET, uHTS; Sentrin-specific protease 1 (Homo sapiens), Q9P0U3; recombinant SENP1 catalytic domain, CyPet-SUMO1-YPet FRET cleavage; inhibition, % at 10 µM; 0.21% of 360,000 active; AID 624204, 2012;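 active means inhibition at least 30% at 10 µM, raw YFP signal under a set limit, fluorescence ratio 0.5 to 1.5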;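 further: 0% = enzyme with DMSO and 100% = no enzyme wells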
#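 Compound: 10 µM single point, 0.5% DMSO; Test system: hSENP1 catalytic domain, recombinant; Timing: 50 min reaction at room temperature; Technique: FRET, CFP and YFP emission; Control set: no-enzyme wells low, DMSO-plus-enzyme wells high control.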
# Platelet DG rel: inhibitors of platelet dense granule secretion, primary screen, cell-based, MLPCN, human platelets. human platelet-rich plasma, SFLLRN dense granule ATP release, luminescence. inhibition, %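 (compounds screened at 7.5 µM in platelet-rich plasma)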. 0.22% of 300,000 active;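 active means mean replicate score, as percent of positive control, at or above 50; inconclusive means mean below 50 but at least one replicate at or above 50; inactive means mean and every replicate below 50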
# SENP7 block: SENP7 protease inhibitors, primary screen, biochemical, luminescence, uHTS. recombinant SENP7, Z-RLRGG-aminoluciferin luminescence, 40 min. 1.5% of 330,000 active. inhibition, % at 5 µM. AID 434973, 2010;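 active means inhibition above about 50% at the single test dose, limit read from the data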;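 further: plate controls were DMSO with enzyme for no effect and no enzyme buffer wells for full effect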
# Target sequence (Q9BQF6 706-1050 limits assumed): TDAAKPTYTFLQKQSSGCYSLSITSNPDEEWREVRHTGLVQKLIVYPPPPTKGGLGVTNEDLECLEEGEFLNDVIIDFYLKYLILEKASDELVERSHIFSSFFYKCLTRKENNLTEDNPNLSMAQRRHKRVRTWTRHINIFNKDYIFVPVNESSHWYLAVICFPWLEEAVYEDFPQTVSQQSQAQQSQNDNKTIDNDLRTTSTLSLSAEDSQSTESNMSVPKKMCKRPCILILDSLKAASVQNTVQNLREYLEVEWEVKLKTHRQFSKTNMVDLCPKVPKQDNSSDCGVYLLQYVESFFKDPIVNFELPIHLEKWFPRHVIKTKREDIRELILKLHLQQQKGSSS
# SENP8 block-2: human SENP8 protease inhibitors, primary screen, biochemical, fluorescence, Nedd8 protein substrate, uHTS; Sentrin-specific protease 8 (Homo sapiens), Q96LD8; recombinant SENP8; inhibition, % at 20 µM; 0.64% of 360,000 active; in the data active means inhibition mostly above about 40%, no sharp cut-off; inactive means mostly below about 27%
# SENP8 conf: SENP8 protease inhibitors, retest, confirmation, biochemical, luminescence, single concentration | shares compounds with SENP7 block | Recombinant SENP8, Z-RLRGG-aminoluciferin luminescence, 60 min | inhibition, % at 12.5 µM | 40% of 6,200 active | AID 488912, 2010;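 active means mean inhibition across replicates above about 50%, limit read from the data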
# SENP6 confirm: SENP6 protease inhibitors, confirmation, biochemical, luminescence, single concentration; shares compounds with SENP7 block; recombinant SENP6, Z-RLRGG-aminoluciferin luminescence; inhibition, % at 12.5 µM; 58% of 6,200 active; AID 488915, 2010
# SENP7 confirm: SENP7 protease inhibitors, retest, confirmation, biochemical, luminescence, single concentration | recombinant SENP7, Z-RLRGG-aminoluciferin luminescence, 40 min | shares compounds with SENP7 block | inhibition, % at 12.5 µM | 69% of 6,200 active
# Casp3 SENP sel: caspase-3 protease inhibitors, confirmation, selectivity assay for SENP inhibitor project, biochemical, single concentration; purified caspase-3, Z-DEVD-aminoluciferin luminescence, 60 min; inhibition, % at 12.5 µM; 60% of 6,200 active; shares compounds with SENP7 block; AID 488918, 2010;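 active means mean inhibition above about 50%, limit read from the data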;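 further: plate controls were enzyme with DMSO for no effect and wells without caspase-3 for full effect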
# Luc interf: interferes with luciferase luminescence in SENP counter-screen; shares compounds with SENP7 block; Pre-incubated SENP8/Z-RLRGG-aminoluciferin, luciferase luminescence interference; inhibition, % at 12.5 µM; 39% of 6,200 active;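 active means mean inhibition above about 50% when retested at one dose, limit read from the data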;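 further: plate controls were DMSO wells with completed reaction for no effect and substrate without enzyme for full effect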
# The depositor's hits bear a star; i = inactive; ? = inconclusive; · = not tested or not shown.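 How the source made its calls, unless noted: active means mean inhibition above about 50% in the one-dose retest (limit read from the data); inactive means the rest.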
SMILES,SENP8 block-1,SENP6 block,SENP1 FRET inh,Platelet DG rel,SENP7 block,SENP8 block-2,SENP8 conf,SENP6 confirm,SENP7 confirm,Casp3 SENP sel,Luc interf
Oc1cccc(Nc2ncnc3c2oc2ccccc23)c1,62*,70*,2,-2,71*,-222,64*,66*,92*,69*,80*
Cc1csc(NC(=O)c2cccn2C)n1,76*,82*,0,27,91*,9,76*,75*,96*,93*,84*
COc1cc(C=NNc2ccccc2)ccc1OC(=O)c1ccccc1,·,·,4,·,·,4,·,·,·,·,·
COc1ccc(NC(=O)c2cc3ccccc3oc2=O)cc1,·,·,6,·,·,28,·,·,·,·,·
Nc1ccccc1Sc1nc2ccccc2[nH]1,57*,61*,1,0,23,-6,61*,58*,84*,86*,72*
O=c1oc(CCO)cc2ccc(Br)cc12,-11,-47,0,·,-13,-16,·,·,·,·,·
CCOc1ncccc1C(=O)OCC(=O)c1cc(C)n(Cc2ccco2)c1C,37,71*,1,12,36,4,70*,66*,87*,58*,26
O=C(Nc1cccnc1)c1cc2cc(Br)ccc2o1,85*,91*,-1,2,92*,5,89*,88*,100*,91*,32
COc1cc(OC)cc(C(=O)Nc2ccc([N+](=O)[O-])cn2)c1,25,50,-1,18,81*,5,9,11,24,46,12
CS(=O)(=O)N1CCN(c2ccc(NC(=O)c3ccc([N+](=O)[O-])o3)cc2)CC1,·,·,2,-8,·,39,·,·,·,·,·
COC(=O)[C@@H](Cc1c[nH]c2ccccc12)NC(=O)c1ccc2c(c1)OCO2,53*,59*,1,-2,65*,7,50,47,83*,67*,68*
Nc1ccc(O)c2c(=O)cc(-c3ccccc3Cl)oc12,53*,60*,1,-2,36,16,-6,2,17,11,8
CN(C)c1ccc(-c2nc3cc(N)ccc3o2)cc1,91*,93*,-42,30,95*,-449,85*,94*,100*,91*,79*
COCCNc1nc(-c2ccc(Cl)cc2C)c2sccc2n1,·,·,-4,·,·,-496,·,·,·,·,·
C#CCOCCOCCOCCNc1nc(N2CCN(C(=O)[C@H](CCC(=O)O)n3cc([C@@H](N)CCCCN)nn3)CC2)nc(N2CCN(C(=O)[C@H](CCCCN)n3cc([C@@H](N)CC(N)=O)nn3)CC2)n1,2,0,-1,·,-1,15,·,·,·,·,·
Nc1nc(N)c2c(ccc3c2ccn3Cc2cccc([N+](=O)[O-])c2)n1,·,·,-4,·,·,-14,·,·,·,·,·
Cc1nc(-c2ccc(O)c(O)c2)cs1,1,-4,-3,-5,8,35,·,·,·,·,·
COc1ccc(/C=N/Nc2nccnc2Cl)c(OC)c1,91*,93*,-28,54*,98*,-161,96*,97*,103*,98*,95*
O=C(/C=C/c1ccc2c(c1)OCO2)Nc1cccnc1,77*,84*,-1,25,85*,-257,4,80*,97*,89*,76*
Cc1ccnc(NS(=O)(=O)c2ccc(NC(=O)CCc3ccccc3)cc2)n1,-8,2,-9,-1,-2,7,·,·,·,·,·
COCCCNC(=O)c1cc(S(=O)(=O)N2CCC3(CC2)OCCO3)ccc1F,·,·,2,·,·,-4,·,·,·,·,·
c1csc(-c2ccc(N3CCOCC3)nn2)c1,42,54*,1,30,67*,-52,57*,56*,86*,88*,63*
Oc1ccc(-c2csc(Nc3ccccn3)n2)cc1,82*,85*,2,10,62*,2,91*,87*,95*,54*,88*
CSc1ccc(/C=C/C(=O)NC(=O)c2ccccc2O)cc1,79*,93*,-8,1,48,-392,22,15,10,5,18
O=C(CNc1cccc2ccccc12)N/N=C/c1cccc(Oc2ccccc2)c1,51*,67*,-32,3,25,-261,7,-3,-6,-4,-4
SMILES,SENP8 block-1,SENP6 block,SENP1 FRET inh,Platelet DG rel,SENP7 block,SENP8 block-2,SENP8 conf,SENP6 confirm,SENP7 confirm,Casp3 SENP sel,Luc interf
O=c1[nH]c2ccccc2nc1/C=C(\O)c1cccs1,18,38,-28,-1,4,-233,·,·,·,·,·
CCn1c(SCC(=O)N2CCC(C)CC2)nc2c1c(=O)n(C)c(=O)n2C,11,-8,0,-21,1,15,·,·,·,·,·
CNC(C)C#Cc1ccc2oc3cccc(OC)c3c(=O)c2c1 (stereo not given),-6,12,0,0,0,i,·,·,·,·,·
COc1ccc(CNc2nc3ccccc3n2C)c(O)c1,41,64*,2,17,68*,2,67*,65*,90*,73*,71*
Cc1ccc(Nc2nc3nonc3[nH]c2=O)cc1,60*,36,2,2,60*,10,75*,66*,84*,74*,71*
NC(=O)c1c(NC(=O)c2ccccc2)sc2c1CCc1ccccc1-2,-4,10,-4,-7,64*,-272,-26,-18,-6,-6,-9
CC1CCCC(C)N1C(=O)COC(=O)CCC1CCCC1 (stereo not given),-2,-9,1,4,2,1,·,·,·,·,·
O=C(Nc1ccc2c(c1)CCC2)c1cccc(F)c1,76*,88*,0,-7,92*,9,91*,91*,100*,88*,90*
O=C(Cc1ccccc1)N/N=C/c1cc2c(cc1Cl)OCO2,-18,-15,1,9,-6,11,·,·,·,·,·
